The record followed here is ChEMBL document CHEMBL1139946, “1-Aryl-4,6-dihydropyrazolo[4,3-d][1]benzazepin-5(1H)-ones: a new class of antiproliferative agents with selectivity for human leukemia and breast cancer cell lines” (Eur J Med Chem, 2007).

Test [1] deals with T1, NUAK family SNF1-like kinase 1 (Homo sapiens) (UniProt O60285).
T1 sequence (whole entry): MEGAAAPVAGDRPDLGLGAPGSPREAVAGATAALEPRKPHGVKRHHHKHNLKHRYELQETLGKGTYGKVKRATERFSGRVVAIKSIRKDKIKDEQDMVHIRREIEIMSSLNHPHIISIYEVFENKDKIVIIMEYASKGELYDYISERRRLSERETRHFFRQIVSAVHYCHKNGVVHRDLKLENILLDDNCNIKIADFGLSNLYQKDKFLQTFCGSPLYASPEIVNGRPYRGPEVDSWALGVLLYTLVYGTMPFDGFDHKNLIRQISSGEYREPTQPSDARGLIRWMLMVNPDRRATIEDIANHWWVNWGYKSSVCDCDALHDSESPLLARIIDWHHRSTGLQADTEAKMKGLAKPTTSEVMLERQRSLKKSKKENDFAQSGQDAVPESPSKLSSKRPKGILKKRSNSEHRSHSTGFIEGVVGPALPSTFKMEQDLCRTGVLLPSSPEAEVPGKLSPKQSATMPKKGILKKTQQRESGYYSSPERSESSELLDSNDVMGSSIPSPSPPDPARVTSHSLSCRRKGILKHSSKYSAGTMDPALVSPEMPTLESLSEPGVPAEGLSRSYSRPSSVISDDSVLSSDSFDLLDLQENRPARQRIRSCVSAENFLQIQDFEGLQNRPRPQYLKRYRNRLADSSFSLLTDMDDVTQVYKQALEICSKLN
Kind of test: Inhibition of ARK5 at 10 uM.

Another test deals with MCF7. Nature of the test: Antiproliferative activity against human MCF7 cells at 100 uM after 48 hrs relative to control. Format: functional. The note with it: MCF7, 48 h. The procedure, abridged:
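NCI three-cell-line prescreen (MCF7 breast, NCI-H460 non-small cell lung, SF-268 CNS). Cells inoculated and preincubated in microtiter plates, then exposed to test agent at 10^-4 M for 48 h. Alamar blue end-point read-out. Growth of treated cells expressed as percent of untreated control cells.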

The target of test [2] is RAC-alpha serine/threonine-protein kinase (Homo sapiens) (UniProt P31749). Nature of the test: Inhibition of AKT1 at 10 uM.
Chain of RAC-alpha serine/threonine-protein kinase (Homo sapiens) (P31749 whole entry): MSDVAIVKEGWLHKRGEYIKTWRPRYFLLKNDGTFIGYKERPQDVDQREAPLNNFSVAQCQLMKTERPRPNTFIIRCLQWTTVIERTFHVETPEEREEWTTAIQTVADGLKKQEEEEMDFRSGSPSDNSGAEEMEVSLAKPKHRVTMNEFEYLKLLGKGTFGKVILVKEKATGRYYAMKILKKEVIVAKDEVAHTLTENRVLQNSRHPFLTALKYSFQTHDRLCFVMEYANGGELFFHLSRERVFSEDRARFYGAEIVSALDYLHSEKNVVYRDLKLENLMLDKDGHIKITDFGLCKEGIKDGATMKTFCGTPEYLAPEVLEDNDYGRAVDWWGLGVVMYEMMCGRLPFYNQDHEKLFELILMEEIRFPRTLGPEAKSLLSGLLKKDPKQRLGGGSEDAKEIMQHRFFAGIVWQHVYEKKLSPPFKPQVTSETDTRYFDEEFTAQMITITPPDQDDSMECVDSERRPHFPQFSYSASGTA
Another test has as its system K562. Kind of test: Antitumor activity against human K562 cells after 48 hrs by sulforhodamine B protein assay. Format: functional. The note with it: K562, 48 h. The gist of the method:
(§1)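 Part of the NCI 60-cell-line screen. Compounds tested at five concentrations (10^-8 to 10^-4 M) with continuous exposure for 48 h. Cell growth read by sulforhodamine B protein assay, with percent growth from optical density of treated versus untreated control cultures. GI50 is the concentration giving 50% net growth inhibition.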
(The SRB assay estimates cell density from bound dye.)

Test [3] deals with Serine/threonine-protein kinase PAK 4 (Homo sapiens) (UniProt O96013). Nature of the test: Inhibition of PAK4 at 10 uM.
Chain of Serine/threonine-protein kinase PAK 4 (Homo sapiens) (O96013 whole entry, looked up): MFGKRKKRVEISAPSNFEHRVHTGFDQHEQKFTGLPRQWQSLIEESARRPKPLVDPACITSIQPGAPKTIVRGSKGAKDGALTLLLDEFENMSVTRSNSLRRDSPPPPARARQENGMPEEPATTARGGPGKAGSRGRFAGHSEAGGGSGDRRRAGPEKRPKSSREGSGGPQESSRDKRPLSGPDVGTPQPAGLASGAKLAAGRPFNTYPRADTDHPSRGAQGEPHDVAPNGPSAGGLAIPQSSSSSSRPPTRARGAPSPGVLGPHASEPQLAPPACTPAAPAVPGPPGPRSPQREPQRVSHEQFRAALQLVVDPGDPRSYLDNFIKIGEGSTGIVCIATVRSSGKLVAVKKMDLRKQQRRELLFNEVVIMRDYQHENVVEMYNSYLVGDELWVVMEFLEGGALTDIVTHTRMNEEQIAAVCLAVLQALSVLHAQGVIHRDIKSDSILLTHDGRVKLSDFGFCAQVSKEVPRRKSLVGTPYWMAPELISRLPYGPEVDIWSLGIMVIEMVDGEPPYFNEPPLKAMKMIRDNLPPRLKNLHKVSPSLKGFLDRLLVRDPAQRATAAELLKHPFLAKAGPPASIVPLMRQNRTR
Test [4] deals with Platelet-derived growth factor receptor beta (Homo sapiens) (UniProt P09619). Kind of test: Inhibition of PDGFRbeta at 10 uM.
Chain of Platelet-derived growth factor receptor beta (Homo sapiens) (P09619 whole entry): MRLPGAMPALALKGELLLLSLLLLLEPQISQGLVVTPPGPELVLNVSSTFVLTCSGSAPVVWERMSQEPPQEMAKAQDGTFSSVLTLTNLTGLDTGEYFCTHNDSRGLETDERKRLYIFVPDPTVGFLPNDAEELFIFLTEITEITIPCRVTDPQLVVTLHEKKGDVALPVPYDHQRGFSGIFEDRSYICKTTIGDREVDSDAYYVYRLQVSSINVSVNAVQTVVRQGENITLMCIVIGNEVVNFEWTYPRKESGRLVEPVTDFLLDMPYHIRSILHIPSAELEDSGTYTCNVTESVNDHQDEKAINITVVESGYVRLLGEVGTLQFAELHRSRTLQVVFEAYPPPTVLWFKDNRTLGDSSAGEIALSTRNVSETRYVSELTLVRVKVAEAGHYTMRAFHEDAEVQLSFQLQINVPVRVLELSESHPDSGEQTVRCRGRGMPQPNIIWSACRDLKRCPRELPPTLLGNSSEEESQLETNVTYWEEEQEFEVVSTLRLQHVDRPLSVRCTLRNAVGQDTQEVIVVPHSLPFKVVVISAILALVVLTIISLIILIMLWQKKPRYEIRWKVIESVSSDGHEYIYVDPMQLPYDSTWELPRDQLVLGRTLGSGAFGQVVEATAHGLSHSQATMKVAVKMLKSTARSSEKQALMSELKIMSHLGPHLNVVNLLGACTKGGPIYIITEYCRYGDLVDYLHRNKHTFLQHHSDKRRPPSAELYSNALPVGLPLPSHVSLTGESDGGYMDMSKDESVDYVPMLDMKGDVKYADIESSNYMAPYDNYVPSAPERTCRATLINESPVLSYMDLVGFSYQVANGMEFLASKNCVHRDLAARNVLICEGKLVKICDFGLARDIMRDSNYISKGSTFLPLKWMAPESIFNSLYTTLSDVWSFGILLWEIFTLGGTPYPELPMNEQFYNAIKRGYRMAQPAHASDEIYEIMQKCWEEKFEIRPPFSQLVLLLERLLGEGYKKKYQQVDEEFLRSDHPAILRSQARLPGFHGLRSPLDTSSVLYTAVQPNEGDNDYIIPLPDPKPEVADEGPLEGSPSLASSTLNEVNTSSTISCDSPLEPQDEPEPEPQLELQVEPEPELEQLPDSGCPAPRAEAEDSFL
The next test deals with MDA-MB-435. Nature of the test: Antitumor activity against human MDA-MB435 cells after 48 hrs by sulforhodamine B protein assay. Format: functional. Conditions: MDA-MB-435, 48 h. The procedure, abridged: as §1
For test [5], the target named is T2, Ephrin type-B receptor 4 (Homo sapiens) (UniProt P54760).
T2 sequence (whole entry): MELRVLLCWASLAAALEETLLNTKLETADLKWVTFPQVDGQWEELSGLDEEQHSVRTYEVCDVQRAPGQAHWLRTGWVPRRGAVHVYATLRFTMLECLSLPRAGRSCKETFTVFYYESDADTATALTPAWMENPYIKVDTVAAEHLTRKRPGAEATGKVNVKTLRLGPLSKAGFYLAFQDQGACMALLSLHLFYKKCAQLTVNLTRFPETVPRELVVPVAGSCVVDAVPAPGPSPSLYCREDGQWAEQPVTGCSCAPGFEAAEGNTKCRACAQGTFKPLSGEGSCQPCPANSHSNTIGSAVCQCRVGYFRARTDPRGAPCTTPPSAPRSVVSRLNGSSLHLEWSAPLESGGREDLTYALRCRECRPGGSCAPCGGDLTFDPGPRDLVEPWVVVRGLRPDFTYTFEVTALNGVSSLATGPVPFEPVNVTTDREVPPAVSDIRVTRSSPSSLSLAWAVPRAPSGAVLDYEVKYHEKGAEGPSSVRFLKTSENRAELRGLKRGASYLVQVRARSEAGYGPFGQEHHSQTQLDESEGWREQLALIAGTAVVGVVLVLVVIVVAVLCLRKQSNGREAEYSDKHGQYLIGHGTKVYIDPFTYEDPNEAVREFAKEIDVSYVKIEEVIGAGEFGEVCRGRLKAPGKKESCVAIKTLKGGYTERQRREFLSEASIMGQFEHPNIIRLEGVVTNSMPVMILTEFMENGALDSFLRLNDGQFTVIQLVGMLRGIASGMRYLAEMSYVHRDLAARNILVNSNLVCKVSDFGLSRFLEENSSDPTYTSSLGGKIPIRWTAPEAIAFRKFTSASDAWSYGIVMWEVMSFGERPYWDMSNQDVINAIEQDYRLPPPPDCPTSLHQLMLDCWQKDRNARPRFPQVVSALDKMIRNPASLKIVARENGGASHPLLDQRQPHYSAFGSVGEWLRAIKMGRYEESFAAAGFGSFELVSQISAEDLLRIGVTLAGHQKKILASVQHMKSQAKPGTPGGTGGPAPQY
Kind of test: Inhibition of EphB4 at 10 uM.

Test [6] deals with Cyclin-dependent kinase 4 (Homo sapiens, UniProt P11802). Kind of test: Inhibition of CDK4.
Chain of Cyclin-dependent kinase 4 (P11802 whole entry): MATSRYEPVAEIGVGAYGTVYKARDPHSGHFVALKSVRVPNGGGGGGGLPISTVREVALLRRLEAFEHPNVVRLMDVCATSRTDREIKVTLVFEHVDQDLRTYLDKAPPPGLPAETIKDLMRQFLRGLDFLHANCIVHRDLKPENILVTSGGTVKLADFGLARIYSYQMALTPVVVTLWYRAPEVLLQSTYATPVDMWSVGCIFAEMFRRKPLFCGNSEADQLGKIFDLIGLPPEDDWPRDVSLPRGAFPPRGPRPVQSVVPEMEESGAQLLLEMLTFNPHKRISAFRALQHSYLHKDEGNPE
The target in test [7] is Epidermal growth factor receptor (Homo sapiens) (UniProt P00533). Kind of test: Inhibition of EGFR at 10 uM.
Chain of Epidermal growth factor receptor (Homo sapiens) (P00533 whole entry): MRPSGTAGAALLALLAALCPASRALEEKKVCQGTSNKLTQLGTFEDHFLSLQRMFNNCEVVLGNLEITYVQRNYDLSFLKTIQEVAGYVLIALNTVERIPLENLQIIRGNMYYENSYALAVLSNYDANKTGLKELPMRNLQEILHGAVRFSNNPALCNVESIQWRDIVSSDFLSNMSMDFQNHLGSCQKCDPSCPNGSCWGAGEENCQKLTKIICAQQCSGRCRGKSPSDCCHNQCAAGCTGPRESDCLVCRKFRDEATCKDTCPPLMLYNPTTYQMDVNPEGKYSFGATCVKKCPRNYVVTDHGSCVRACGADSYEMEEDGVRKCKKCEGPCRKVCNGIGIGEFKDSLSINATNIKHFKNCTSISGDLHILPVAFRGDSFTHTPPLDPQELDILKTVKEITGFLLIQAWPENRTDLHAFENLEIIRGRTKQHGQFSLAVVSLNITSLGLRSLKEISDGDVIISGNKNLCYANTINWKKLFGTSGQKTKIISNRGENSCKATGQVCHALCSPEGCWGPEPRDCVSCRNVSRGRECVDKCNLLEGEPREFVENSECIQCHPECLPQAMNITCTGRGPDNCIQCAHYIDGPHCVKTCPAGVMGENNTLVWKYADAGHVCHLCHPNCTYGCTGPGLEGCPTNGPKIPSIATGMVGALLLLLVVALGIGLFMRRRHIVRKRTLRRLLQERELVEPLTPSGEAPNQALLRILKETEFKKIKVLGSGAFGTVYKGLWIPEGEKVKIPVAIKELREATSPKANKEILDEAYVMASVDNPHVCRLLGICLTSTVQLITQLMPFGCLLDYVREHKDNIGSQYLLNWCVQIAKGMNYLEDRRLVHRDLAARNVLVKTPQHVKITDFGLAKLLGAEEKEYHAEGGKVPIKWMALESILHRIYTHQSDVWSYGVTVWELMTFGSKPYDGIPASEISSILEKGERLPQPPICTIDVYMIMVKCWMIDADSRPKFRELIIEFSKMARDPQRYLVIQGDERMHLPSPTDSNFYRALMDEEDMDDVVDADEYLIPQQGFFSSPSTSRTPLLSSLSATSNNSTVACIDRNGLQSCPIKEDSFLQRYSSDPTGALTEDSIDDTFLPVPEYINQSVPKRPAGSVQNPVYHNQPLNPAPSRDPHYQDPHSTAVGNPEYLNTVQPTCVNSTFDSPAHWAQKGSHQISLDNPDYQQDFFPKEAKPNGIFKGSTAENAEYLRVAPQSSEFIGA
Test [8] concerns the target Receptor-type tyrosine-protein kinase FLT3 (Homo sapiens, UniProt P36888). Kind of test: Inhibition of FLT3.
In test [9] the target is Vascular endothelial growth factor receptor 3 (Homo sapiens, UniProt P35916). Kind of test: Inhibition of VEGFR3.
Chain of Vascular endothelial growth factor receptor 3 (P35916 whole entry): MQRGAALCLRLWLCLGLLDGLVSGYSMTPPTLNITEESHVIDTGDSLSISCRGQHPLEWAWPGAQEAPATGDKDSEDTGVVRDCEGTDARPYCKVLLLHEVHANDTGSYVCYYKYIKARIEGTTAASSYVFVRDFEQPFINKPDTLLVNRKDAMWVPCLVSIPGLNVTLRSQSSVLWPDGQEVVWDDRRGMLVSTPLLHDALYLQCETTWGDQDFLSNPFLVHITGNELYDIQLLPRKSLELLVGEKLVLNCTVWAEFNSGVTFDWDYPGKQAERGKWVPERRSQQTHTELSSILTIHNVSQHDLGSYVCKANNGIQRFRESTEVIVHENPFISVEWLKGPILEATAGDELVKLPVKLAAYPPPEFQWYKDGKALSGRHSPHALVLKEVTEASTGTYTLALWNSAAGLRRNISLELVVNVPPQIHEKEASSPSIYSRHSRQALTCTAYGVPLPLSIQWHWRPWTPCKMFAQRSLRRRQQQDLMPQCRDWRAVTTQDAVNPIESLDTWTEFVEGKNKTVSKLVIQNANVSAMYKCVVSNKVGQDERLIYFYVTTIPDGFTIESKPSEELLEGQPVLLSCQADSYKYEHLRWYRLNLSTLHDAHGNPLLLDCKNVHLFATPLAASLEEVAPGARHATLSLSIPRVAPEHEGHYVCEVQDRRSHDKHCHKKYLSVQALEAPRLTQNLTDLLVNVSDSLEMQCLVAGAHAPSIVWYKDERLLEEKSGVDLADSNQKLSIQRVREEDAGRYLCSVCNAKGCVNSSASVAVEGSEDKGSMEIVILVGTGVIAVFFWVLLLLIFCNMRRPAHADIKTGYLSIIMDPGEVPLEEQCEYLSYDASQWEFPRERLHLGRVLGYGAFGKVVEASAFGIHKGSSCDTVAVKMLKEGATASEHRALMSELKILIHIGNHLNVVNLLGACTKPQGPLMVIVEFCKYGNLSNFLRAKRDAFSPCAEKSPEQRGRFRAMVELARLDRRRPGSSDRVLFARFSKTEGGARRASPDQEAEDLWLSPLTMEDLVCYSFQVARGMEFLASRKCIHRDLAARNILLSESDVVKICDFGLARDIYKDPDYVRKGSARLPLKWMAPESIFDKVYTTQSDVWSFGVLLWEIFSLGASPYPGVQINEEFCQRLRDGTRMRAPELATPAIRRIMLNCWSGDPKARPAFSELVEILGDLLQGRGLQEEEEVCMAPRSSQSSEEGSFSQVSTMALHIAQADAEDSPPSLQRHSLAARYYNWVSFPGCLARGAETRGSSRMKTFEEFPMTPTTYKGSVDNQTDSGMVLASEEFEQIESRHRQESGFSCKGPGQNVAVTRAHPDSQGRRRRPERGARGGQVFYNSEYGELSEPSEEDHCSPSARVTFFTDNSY

In the case of `O=C1Cc2cnn(-c3ccc(C(F)(F)F)cc3)c2-c2ccccc2N1`, the inhibition in test [1], in test [2], in [3], in test [4] and in test [5] was less than 40% throughout. In the test with MCF7, this compound displayed a growth, % of control at 100 µM of 52%. The 50% growth inhibitory concentration (GI50) in the test on K562 was 12.6 µM; in the test with MDA-MB-435, 11.2 µM.

For `O=C1Cc2cnn(-c3cccc(Cl)c3)c2-c2ccccc2N1`, the inhibition in test [1], in test [2], in test [3], in test [4] and in [5] was less than 40% in each case. The growth, % of control at 100 µM with MCF7 was 64%. Besides, in test [6], the IC50 was more than 10 µM.

For `O=C1Cc2cnn(-c3ccccc3Cl)c2-c2ccccc2N1`, the inhibition in test [1], in test [2], in test [3], in [4] and in test [5] was less than 40% each time. In the test on MCF7, this compound yielded a growth, % of control at 100 µM of 66%.

For the compound `O=C1Cc2cnn(-c3ccccc3)c2-c2ccccc2N1`, the inhibition in test [1], in test [2], in [7], in test [3], in test [4] and in test [5] was less than 40% in each case. In the test with MCF7, the growth, % of control at 100 µM amounted to 55%.

For the compound `COc1ccc(-n2ncc3c2-c2ccccc2NC(=O)C3)cc1`, the inhibition in [1], in test [2], in test [3], in [4] and in test [5] was less than 40% each time. The same compound showed a growth, % of control at 100 µM in the test on MCF7 of 60%. The GI50 in the test on K562 was 0.35 µM; in the test on MDA-MB-435 it was 0.025 µM.

Turning to `O=C1Cc2cnn(-c3ccccc3F)c2-c2ccccc2N1`, the inhibition in test [1], in test [2], in test [3], in test [4] and in test [5] was less than 40% throughout. The growth, % of control at 100 µM with MCF7 worked out at 66%.

Turning to `Cc1ccc(-n2ncc3c2-c2ccccc2NC(=O)C3)cc1`, the inhibition in test [1], in [2], in test [3], in test [4] and in test [5] was less than 40% throughout. For the same compound, the growth, % of control at 100 µM in the test with MCF7 is 57%. The GI50 was 1.78 µM in the test on K562 and 2.09 µM with MDA-MB-435.

Turning to `O=C1Cc2cnn(-c3ccc(Br)cc3)c2-c2ccccc2N1`, the inhibition in [1], in [2], in test [3], in test [4] and in [5] was less than 40% each time. The compound further came in with a growth, % of control at 100 µM in the test on MCF7 of 51%. Moreover, the figures for the GI50 in the test with K562 and with MDA-MB-435 were 4.07 µM and 1.91 µM, respectively.

Turning to `O=C1Cc2cnn(-c3ccc(F)cc3F)c2-c2ccccc2N1`, the inhibition in [1], in [2], in [3], in [4] and in test [5] was less than 40% in each case. In addition, the growth, % of control at 100 µM in the test with MCF7 is 61%.

Consider `O=C1Cc2cnn(-c3ccc(Cl)cc3)c2-c2ccccc2N1`, for which the inhibition in test [1], in test [2], in [3], in test [4] and in test [5] was less than 40% in each case. In the test with MCF7, this compound had a growth, % of control at 100 µM of 54%. The IC50 in test [8] is more than 10 µM.

Take `O=C1Cc2cnn(-c3cc(Cl)cc(Cl)c3)c2-c2ccccc2N1`: the inhibition in test [1], in test [2], in test [3], in [4] and in test [5] was less than 40% in each case. The compound further gave a growth, % of control at 100 µM with MCF7 of 40%. Further, the GI50 in the test with K562 and in the test on MDA-MB-435 was less than 0.01 µM in each case.

As for `Cc1ccccc1-n1ncc2c1-c1ccccc1NC(=O)C2`, the inhibition in test [1], in [2], in test [3], in test [4] and in test [5] was less than 40% in each case. In addition, the growth, % of control at 100 µM with MCF7 is 64%.

`O=C1Cc2cnn(-c3ccc([N+](=O)[O-])cc3)c2-c2ccccc2N1`: the inhibition in test [1], in test [2], in [3], in [4] and in [5] was less than 40% throughout. Also, the growth, % of control at 100 µM in the test with MCF7 is 55%.

On to `CC(C)(C)c1ccc(-n2ncc3c2-c2ccccc2NC(=O)C3)cc1`, for which the inhibition in [1], in test [2], in test [3], in [4] and in test [5] was less than 40% throughout. This compound also returned a growth, % of control at 100 µM with MCF7 of 130%. Besides, the results for the GI50 in the test on K562 and with MDA-MB-435 were 31.6 µM and 18.6 µM, respectively. The compound also showed an IC50 in [9] of more than 10 µM.

Consider `O=C1Cc2cnn(-c3ccccc3Br)c2-c2ccccc2N1`, for which the inhibition in test [1], in test [2], in test [3], in test [4] and in test [5] was less than 40% each time. The compound further displayed a growth, % of control at 100 µM with MCF7 of 69%.

In general, inhibition refers to the drop in the measured response relative to a control, in per cent. The GI50 is the concentration at which growth is held to half of that of the control. As a reminder, the IC50 is the point on the concentration scale where inhibition reaches its midpoint.
